Data published in ChEMBL document CHEMBL1154130, “Synthesis and biological activities of thio-avarol derivatives” (J Nat Prod, 2008).
Converted amounts (≈) assume the structure as drawn. The source made the active and inactive calls. The calls are words filed in the database; no cut-off is given here.

Key:
[1] = tested on: Radical scavenging activity; test: Antioxidant activity assessed as DPPH radical scavenging activity; type: functional
Procedure, shortened: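 Compounds were tested in MeOH at 5, 10, 20, 50 and 100 µM with DPPH at 0.1 mM final. Absorbance at 517 nm was read after 30 min. Percent radical inhibition was plotted to give the IC50, the concentration scavenging 50% of DPPH. Trolox was the positive control.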

Bacillus spizizenii = test: Antimicrobial activity against Bacillus subtilis subsp. spizizenii DMS 347 after 48 hrs by serial dilution method; type: functional
Procedure, shortened: (§1)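 Bacteria grown as liquid cultures in nutrient broth at 37 °C. […] Growth was scored after 48 h of incubation.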

Escherichia coli = test: Antimicrobial activity against Escherichia coli DSM 498 after 48 hrs by serial dilution method; type: functional, organism-based; procedure, shortened: as §1
Saccharomyces cerevisiae = test: Antimicrobial activity against Saccharomyces cerevisiae DMS 70449 after 48 hrs by serial dilution method; type: functional
Artemia salina = test: Toxicity against Artemia salina after 24 hrs; type: organism-based; conditions: in vivo
Procedure, shortened: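 Freshly hatched Artemia salina larvae (10 per test) in 5 mL artificial seawater; compounds dissolved in DMSO, tested at final 100, 10 and 1 ppm, in triplicate. Surviving shrimps counted after 24 h; LD50 with 95% confidence intervals by Finney probit analysis, reported in ppm.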

Micrococcus luteus = test: Antimicrobial activity against Micrococcus luteus DMS 348 after 48 hrs by serial dilution method; type: functional; procedure, shortened: as §1
[2] = target: Acetylcholinesterase (Homo sapiens) (UniProt P22303)
Sequence of Acetylcholinesterase (Homo sapiens) (P22303 whole entry): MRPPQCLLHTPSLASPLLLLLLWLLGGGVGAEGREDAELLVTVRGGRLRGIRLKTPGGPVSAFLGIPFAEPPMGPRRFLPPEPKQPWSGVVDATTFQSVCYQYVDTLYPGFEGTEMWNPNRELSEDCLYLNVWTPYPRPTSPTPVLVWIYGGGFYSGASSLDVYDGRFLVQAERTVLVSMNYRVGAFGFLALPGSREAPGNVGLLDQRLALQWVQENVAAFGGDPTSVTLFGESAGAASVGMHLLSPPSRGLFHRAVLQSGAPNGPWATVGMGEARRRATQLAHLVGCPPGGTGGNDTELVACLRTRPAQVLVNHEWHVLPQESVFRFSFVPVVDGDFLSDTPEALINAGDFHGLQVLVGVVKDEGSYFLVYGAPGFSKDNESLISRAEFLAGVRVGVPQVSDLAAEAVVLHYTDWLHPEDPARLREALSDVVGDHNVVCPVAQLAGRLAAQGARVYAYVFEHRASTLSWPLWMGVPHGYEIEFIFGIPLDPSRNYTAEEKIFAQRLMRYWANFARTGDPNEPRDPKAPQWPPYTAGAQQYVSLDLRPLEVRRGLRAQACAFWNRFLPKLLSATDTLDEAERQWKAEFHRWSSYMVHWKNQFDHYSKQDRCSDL

Row | Compound | IC50 ([1]; read-out: IC50) | MIC (Bacillus spizizenii) | Activity (Escherichia coli) | MIC (Saccharomyces cerevisiae) | LC50 (Artemia salina) | MIC (Micrococcus luteus) | MIC [2] | MIC (Bacillus spizizenii; DMS 347, 48 h) | MIC (Micrococcus luteus; DMS 348, 48 h) | MIC (Saccharomyces cerevisiae; DMS 70449, 48 h) | IC50 [1]
1 | CC1=CCC[C@H]2[C@](C)(Cc3cc(O)c(Sc4nc5ccccc5s4)cc3O)[C@@H](C)CC[C@]12C | 31.2 µM | inactive | inactive | inactive | Not Active | inactive | > 10 µg | – | – | – | –
2 | CC1=CCC[C@H]2[C@](C)(CC3=CC(=O)C=CC3=O)[C@@H](C)CC[C@]12C [AVARONE] | 32.1 µM | – | inactive | inactive | 0.14 ppm | – | 1 µg | 10 µg/mL (≈ 32 µM) | 1 µg/mL (≈ 3.2 µM) | – | –
3 | CC1=CCC[C@H]2[C@](C)(CC3=CC(O)C(S[C@H]4CC[C@@]5(C)C(=CC[C@H]6[C@@H]7CC[C@H]([C@H](C)CCCC(C)C)[C@@]7(C)CC[C@@H]65)C4)=CC3O)[C@@H](C)CC[C@]12C (stereo partly specified) | 71.4 µM | – | – | – | Not Active | – | – | – | – | – | –
4 | Cc1c(C)c2c(c(C)c1O)CCC(C)(C(=O)O)O2 (stereo unspecified) [TROLOX] | 25.8 µM | – | – | – | – | – | – | – | – | – | –
5 | CC1=CCC[C@H]2[C@](C)(Cc3cc(O)cc(Sc4nc5ccccc5s4)c3O)[C@@H](C)CC[C@]12C | 29.5 µM | inactive | inactive | – | Not Active | – | 10 µg | – | 0.01 µg/mL (≈ 0.0208 µM) | 100 µg/mL (≈ 208 µM) | –
6 | CC1=CCC[C@H]2[C@](C)(Cc3cc(O)cc(Sc4cccc(C(=O)O)c4)c3O)[C@@H](C)CC[C@]12C | 31.8 µM | – | inactive | inactive | 14.73 ppm | – | 1 µg | 10 µg/mL (≈ 21.4 µM) | 10 µg/mL (≈ 21.4 µM) | – | –
7 | CC1=CCC[C@H]2[C@](C)(Cc3cc(O)cc(Sc4ccccc4CO)c3O)[C@@H](C)CC[C@]12C | 25.3 µM | inactive | inactive | inactive | > 50 ppm | inactive | 10 µg | – | – | – | –
8 | CC1=CCC[C@H]2[C@](C)(Cc3cc(O)c(SC(C)C(=O)O)cc3O)[C@@H](C)CC[C@]12C (stereo partly specified) | 35.3 µM | – | inactive | inactive | > 50 ppm | inactive | 1 µg | 10 µg/mL (≈ 23.9 µM) | – | – | –
9 | CC1=CCC[C@H]2[C@](C)(CC3=CC(O)C(S[C@H]4CC[C@@]5(C)C(=CC[C@H]6[C@@H]7CC[C@H]([C@H](C)CCCC(C)C)[C@@]7(C)CC[C@@H]65)C4)=C(S[C@H]4CC[C@@]5(C)C(=CC[C@H]6[C@@H]7CC[C@H]([C@H](C)CCCC(C)C)[C@@]7(C)CC[C@@H]65)C4)C3O)[C@@H](C)CC[C@]12C (stereo partly specified) | 41.5 µM | inactive | inactive | inactive | Not Active | inactive | > 10 µg | – | – | – | –
10 | NYSTATIN | – | – | – | 100 µg/mL | – | – | – | – | – | – | –
11 | CC1=CCC[C@H]2[C@](C)(Cc3cc(O)ccc3O)[C@@H](C)CC[C@]12C [AVAROL] | 18 µM | – | inactive | inactive | 0.18 ppm | – | 10 µg | 25 µg/mL (≈ 79.5 µM) | 10 µg/mL (≈ 31.8 µM) | – | –
12 | CC1=CCC[C@H]2[C@](C)(Cc3cc(O)cc(SC(C)C(=O)O)c3O)[C@@H](C)CC[C@]12C (stereo partly specified) | 34.6 µM | – | inactive | inactive | 27.25 ppm | inactive | 1 µg | 10 µg/mL (≈ 23.9 µM) | – | – | –
13 | GENTAMICIN | – | 1 µg/mL | – | – | – | 10 µg/mL | – | – | – | – | –
14 | CC1=CCC[C@H]2[C@](C)(CC3=CC(=O)C(S[C@H]4CC[C@@]5(C)C(=CC[C@H]6[C@@H]7CC[C@H]([C@H](C)CCCC(C)C)[C@@]7(C)CC[C@@H]65)C4)=CC3=O)[C@@H](C)CC[C@]12C | – | inactive | inactive | inactive | Not Active | inactive | > 10 µg | – | – | – | Not Active
